Laboratory results taken from ChEMBL document CHEMBL5058577, “EUbOPEN Chemogenomics Library 2 (Multiplex)” (2022).

System: Fibroblast
Experiment: Multiplex assay against human fibroblast
Format: toxicity, cell-based
Outline: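 Values for tubulin, mitochondrial-mass and membrane-permeability phenotypes are per cents of cells with healthy nuclei. These cells were identified by CellPathfinder machine-learning gating of live cells that had been stained at seeding with Hoechst33342, BioTracker Green Microtubule Cytoskeleton Dye, MitoTracker Red and Annexin V Alexa Fluor 680 and imaged on a CQ1 microscope at 37°C and 5% CO2 after compound addition. The gating first set Hoechst high-intensity objects apart from normal cells, then split normal cells into healthy, pyknosed or fragmented nuclei, and pyknosed cells into mitotic or apoptotic.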

[1] = 12 h, 1 µM, compound concentration 1 uM, replicate 1
[2] = 12 h, 1 µM, compound concentration 1 uM, replicate 2
[3] = 12 h, 10 µM, compound concentration 10 uM, replicate 1
[4] = 12 h, 10 µM, compound concentration 10 uM, replicate 2
[5] = 24 h, 1 µM, compound concentration 1 uM, replicate 1
[6] = 24 h, 1 µM, compound concentration 1 uM, replicate 2
[7] = 24 h, 10 µM, compound concentration 10 uM, replicate 1
[8] = 24 h, 10 µM, compound concentration 10 uM, replicate 2
[9] = 48 h, 1 µM, compound concentration 1 uM, replicate 1
[10] = 48 h, 1 µM, compound concentration 1 uM, replicate 2
[11] = 48 h, 10 µM, compound concentration 10 uM, replicate 1
[12] = 48 h, 10 µM, compound concentration 10 uM, replicate 2

Cc1cc(-c2ccc3c(c2)CC[C@H]3N2CC3(CCN(C(=O)Cc4cn5cc(C)sc5n4)CC3)C2)ncn1 [PF-5190457]
Population Apoptotic (%) [1]: 29%
Population Fragmented Nuclei (%) [1]: 16%
Population Healthy Nuclei (%) [1]: 71%
Population Hoechst High Intensity Objects (%) [1]: 4%
Population Membrane Permeable-Phenotype (%) [1]: 1%
Population Mitochondria Different-Phenotype (%) [1]: 5%
Population Mitotic Cells (%) [1]: 70%
Population Normal (%) [1]: 96%
Population Pyknosed Nuclei (%) [1]: 11%
Population Tubulin-Different-Phenotype (%) [1]: 24%
Total Cell Count [1]: 150
Population Apoptotic (%) [2]: 30%
Population Fragmented Nuclei (%) [2]: 18%
Population Healthy Nuclei (%) [2]: 46%
Population Membrane Permeable-Phenotype (%) [2]: 9%
Population Mitochondria Different-Phenotype (%) [2]: 0%
Population Normal (%) [2]: 95%
Population Pyknosed Nuclei (%) [2]: 34%
Population Tubulin-Different-Phenotype (%) [2]: 48%
Total Cell Count [2]: 121
Population Apoptotic (%) [3]: 36%
Population Fragmented Nuclei (%) [3]: 17%
Population Healthy Nuclei (%) [3]: 63%
Population Hoechst High Intensity Objects (%) [3]: 4%
Population Membrane Permeable-Phenotype (%) [3]: 1%
Population Mitochondria Different-Phenotype (%) [3]: 5%
Population Mitotic Cells (%) [3]: 63%
Population Normal (%) [3]: 95%
Population Pyknosed Nuclei (%) [3]: 18%
Population Tubulin-Different-Phenotype (%) [3]: 38%
Total Cell Count [3]: 186
Population Apoptotic (%) [4]: 45%
Population Fragmented Nuclei (%) [4]: 20%
Population Healthy Nuclei (%) [4]: 55%
Population Hoechst High Intensity Objects (%) [4]: 1%
Population Membrane Permeable-Phenotype (%) [4]: 6%
Population Mitochondria Different-Phenotype (%) [4]: 4%
Population Mitotic Cells (%) [4]: 54%
Population Normal (%) [4]: 98%
Population Pyknosed Nuclei (%) [4]: 24%
Population Tubulin-Different-Phenotype (%) [4]: 56%
Total Cell Count [4]: 138
Population Apoptotic (%) [5]: 54%
Population Fragmented Nuclei (%) [5]: 19%
Population Healthy Nuclei (%) [5]: 72%
Population Hoechst High Intensity Objects (%) [5]: 2%
Population Membrane Permeable-Phenotype (%) [5]: 1%
Population Mitochondria Different-Phenotype (%) [5]: 4%
Population Mitotic Cells (%) [5]: 45%
Population Normal (%) [5]: 97%
Population Pyknosed Nuclei (%) [5]: 7%
Population Tubulin-Different-Phenotype (%) [5]: 26%
Total Cell Count [5]: 141
Population Apoptotic (%) [6]: 15%
Population Fragmented Nuclei (%) [6]: 23%
Population Healthy Nuclei (%) [6]: 43%
Population Hoechst High Intensity Objects (%) [6]: 3%
Population Membrane Permeable-Phenotype (%) [6]: 5%
Population Mitochondria Different-Phenotype (%) [6]: 5%
Population Mitotic Cells (%) [6]: 84%
Population Normal (%) [6]: 96%
Population Pyknosed Nuclei (%) [6]: 32%
Population Tubulin-Different-Phenotype (%) [6]: 54%
Total Cell Count [6]: 126
Population Apoptotic (%) [7]: 44%
Population Fragmented Nuclei (%) [7]: 19%
Population Healthy Nuclei (%) [7]: 64%
Population Hoechst High Intensity Objects (%) [7]: 3%
Population Membrane Permeable-Phenotype (%) [7]: 0%
Population Mitochondria Different-Phenotype (%) [7]: 6%
Population Mitotic Cells (%) [7]: 55%
Population Normal (%) [7]: 96%
Population Pyknosed Nuclei (%) [7]: 16%
Population Tubulin-Different-Phenotype (%) [7]: 37%
Total Cell Count [7]: 180
Population Apoptotic (%) [8]: 53%
Population Fragmented Nuclei (%) [8]: 25%
Population Healthy Nuclei (%) [8]: 49%
Population Hoechst High Intensity Objects (%) [8]: 5%
Population Membrane Permeable-Phenotype (%) [8]: 1%
Population Mitochondria Different-Phenotype (%) [8]: 7%
Population Mitotic Cells (%) [8]: 46%
Population Normal (%) [8]: 94%
Population Pyknosed Nuclei (%) [8]: 25%
Population Tubulin-Different-Phenotype (%) [8]: 60%
Total Cell Count [8]: 134
Population Apoptotic (%) [9]: 78%
Population Fragmented Nuclei (%) [9]: 30%
Population Healthy Nuclei (%) [9]: 59%
Population Hoechst High Intensity Objects (%) [9]: 6%
Population Membrane Permeable-Phenotype (%) [9]: 2%
Population Mitochondria Different-Phenotype (%) [9]: 2%
Population Mitotic Cells (%) [9]: 21%
Population Normal (%) [9]: 93%
Population Pyknosed Nuclei (%) [9]: 9%
Population Tubulin-Different-Phenotype (%) [9]: 23%
Total Cell Count [9]: 157
Population Apoptotic (%) [10]: 34%
Population Fragmented Nuclei (%) [10]: 32%
Population Healthy Nuclei (%) [10]: 47%
Population Hoechst High Intensity Objects (%) [10]: 2%
Population Membrane Permeable-Phenotype (%) [10]: 14%
Population Mitochondria Different-Phenotype (%) [10]: 6%
Population Mitotic Cells (%) [10]: 65%
Population Normal (%) [10]: 97%
Population Pyknosed Nuclei (%) [10]: 20%
Population Tubulin-Different-Phenotype (%) [10]: 68%
Total Cell Count [10]: 132
Population Apoptotic (%) [11]: 63%
Population Fragmented Nuclei (%) [11]: 22%
Population Healthy Nuclei (%) [11]: 66%
Population Hoechst High Intensity Objects (%) [11]: 6%
Population Membrane Permeable-Phenotype (%) [11]: 0%
Population Mitochondria Different-Phenotype (%) [11]: 12%
Population Mitotic Cells (%) [11]: 36%
Population Normal (%) [11]: 93%
Population Pyknosed Nuclei (%) [11]: 10%
Population Tubulin-Different-Phenotype (%) [11]: 37%
Total Cell Count [11]: 192
Population Apoptotic (%) [12]: 62%
Population Fragmented Nuclei (%) [12]: 30%
Population Healthy Nuclei (%) [12]: 51%
Population Hoechst High Intensity Objects (%) [12]: 1%
Population Membrane Permeable-Phenotype (%) [12]: 5%
Population Mitochondria Different-Phenotype (%) [12]: 14%
Population Mitotic Cells (%) [12]: 37%
Population Normal (%) [12]: 98%
Population Pyknosed Nuclei (%) [12]: 18%
Population Tubulin-Different-Phenotype (%) [12]: 64%
Total Cell Count [12]: 135

O=C(Nc1cc(-c2ccccc2)nn1-c1ccccc1F)c1ccc([N+](=O)[O-])cc1
Population Apoptotic (%) [1]: 28%
Population Fragmented Nuclei (%) [1]: 17%
Population Healthy Nuclei (%) [1]: 71%
Population Hoechst High Intensity Objects (%) [1]: 2%
Population Membrane Permeable-Phenotype (%) [1]: 1%
Population Mitochondria Different-Phenotype (%) [1]: 1%
Population Mitotic Cells (%) [1]: 71%
Population Normal (%) [1]: 97%
Population Pyknosed Nuclei (%) [1]: 10%
Population Tubulin-Different-Phenotype (%) [1]: 22%
Total Cell Count [1]: 138
Population Apoptotic (%) [2]: 32%
Population Fragmented Nuclei (%) [2]: 19%
Population Healthy Nuclei (%) [2]: 55%
Population Hoechst High Intensity Objects (%) [2]: 8%
Population Membrane Permeable-Phenotype (%) [2]: 4%
Population Mitochondria Different-Phenotype (%) [2]: 9%
Population Mitotic Cells (%) [2]: 67%
Population Normal (%) [2]: 91%
Population Pyknosed Nuclei (%) [2]: 25%
Population Tubulin-Different-Phenotype (%) [2]: 53%
Total Cell Count [2]: 160
Population Apoptotic (%) [3]: 28%
Population Fragmented Nuclei (%) [3]: 10%
Population Healthy Nuclei (%) [3]: 66%
Population Hoechst High Intensity Objects (%) [3]: 2%
Population Membrane Permeable-Phenotype (%) [3]: 1%
Population Mitochondria Different-Phenotype (%) [3]: 4%
Population Mitotic Cells (%) [3]: 71%
Population Normal (%) [3]: 97%
Population Pyknosed Nuclei (%) [3]: 22%
Population Tubulin-Different-Phenotype (%) [3]: 48%
Total Cell Count [3]: 170
Population Apoptotic (%) [4]: 45%
Population Fragmented Nuclei (%) [4]: 25%
Population Healthy Nuclei (%) [4]: 47%
Population Hoechst High Intensity Objects (%) [4]: 6%
Population Membrane Permeable-Phenotype (%) [4]: 6%
Population Mitochondria Different-Phenotype (%) [4]: 3%
Population Mitotic Cells (%) [4]: 54%
Population Normal (%) [4]: 93%
Population Pyknosed Nuclei (%) [4]: 26%
Population Tubulin-Different-Phenotype (%) [4]: 77%
Total Cell Count [4]: 149
Population Apoptotic (%) [5]: 53%
Population Fragmented Nuclei (%) [5]: 16%
Population Healthy Nuclei (%) [5]: 74%
Population Hoechst High Intensity Objects (%) [5]: 2%
Population Membrane Permeable-Phenotype (%) [5]: 0%
Population Mitochondria Different-Phenotype (%) [5]: 0%
Population Mitotic Cells (%) [5]: 46%
Population Normal (%) [5]: 97%
Population Pyknosed Nuclei (%) [5]: 9%
Population Tubulin-Different-Phenotype (%) [5]: 18%
Total Cell Count [5]: 135
Population Apoptotic (%) [6]: 50%
Population Fragmented Nuclei (%) [6]: 25%
Population Healthy Nuclei (%) [6]: 53%
Population Hoechst High Intensity Objects (%) [6]: 7%
Population Membrane Permeable-Phenotype (%) [6]: 6%
Population Mitochondria Different-Phenotype (%) [6]: 2%
Population Mitotic Cells (%) [6]: 50%
Population Normal (%) [6]: 92%
Population Pyknosed Nuclei (%) [6]: 20%
Population Tubulin-Different-Phenotype (%) [6]: 52%
Total Cell Count [6]: 156
Population Apoptotic (%) [7]: 26%
Population Fragmented Nuclei (%) [7]: 7%
Population Healthy Nuclei (%) [7]: 76%
Population Hoechst High Intensity Objects (%) [7]: 4%
Population Membrane Permeable-Phenotype (%) [7]: 1%
Population Mitochondria Different-Phenotype (%) [7]: 7%
Population Mitotic Cells (%) [7]: 73%
Population Normal (%) [7]: 95%
Population Pyknosed Nuclei (%) [7]: 16%
Population Tubulin-Different-Phenotype (%) [7]: 49%
Total Cell Count [7]: 163
Population Apoptotic (%) [8]: 28%
Population Fragmented Nuclei (%) [8]: 28%
Population Healthy Nuclei (%) [8]: 53%
Population Hoechst High Intensity Objects (%) [8]: 6%
Population Membrane Permeable-Phenotype (%) [8]: 9%
Population Mitochondria Different-Phenotype (%) [8]: 1%
Population Mitotic Cells (%) [8]: 72%
Population Normal (%) [8]: 93%
Population Pyknosed Nuclei (%) [8]: 18%
Population Tubulin-Different-Phenotype (%) [8]: 69%
Total Cell Count [8]: 147
Population Apoptotic (%) [9]: 54%
Population Fragmented Nuclei (%) [9]: 23%
Population Healthy Nuclei (%) [9]: 67%
Population Hoechst High Intensity Objects (%) [9]: 7%
Population Membrane Permeable-Phenotype (%) [9]: 1%
Population Mitochondria Different-Phenotype (%) [9]: 0%
Population Mitotic Cells (%) [9]: 45%
Population Normal (%) [9]: 92%
Population Pyknosed Nuclei (%) [9]: 8%
Population Tubulin-Different-Phenotype (%) [9]: 18%
Total Cell Count [9]: 145
Population Apoptotic (%) [10]: 55%
Population Fragmented Nuclei (%) [10]: 30%
Population Healthy Nuclei (%) [10]: 53%
Population Membrane Permeable-Phenotype (%) [10]: 5%
Population Mitochondria Different-Phenotype (%) [10]: 4%
Population Mitotic Cells (%) [10]: 44%
Population Pyknosed Nuclei (%) [10]: 15%
Population Tubulin-Different-Phenotype (%) [10]: 54%
Total Cell Count [10]: 183
Population Apoptotic (%) [11]: 66%
Population Fragmented Nuclei (%) [11]: 16%
Population Healthy Nuclei (%) [11]: 70%
Population Hoechst High Intensity Objects (%) [11]: 7%
Population Membrane Permeable-Phenotype (%) [11]: 3%
Population Mitochondria Different-Phenotype (%) [11]: 3%
Population Mitotic Cells (%) [11]: 33%
Population Normal (%) [11]: 92%
Population Pyknosed Nuclei (%) [11]: 12%
Population Tubulin-Different-Phenotype (%) [11]: 55%
Total Cell Count [11]: 160
Population Apoptotic (%) [12]: 52%
Population Fragmented Nuclei (%) [12]: 31%
Population Healthy Nuclei (%) [12]: 54%
Population Hoechst High Intensity Objects (%) [12]: 5%
Population Membrane Permeable-Phenotype (%) [12]: 6%
Population Mitotic Cells (%) [12]: 47%
Population Normal (%) [12]: 94%
Population Pyknosed Nuclei (%) [12]: 14%
Population Tubulin-Different-Phenotype (%) [12]: 66%
Total Cell Count [12]: 153
